This is an account of results in PMC7594318 (ACS Omega, 2020).

Format in all cases: cell-based
Experiment [1] concerns human promyelocytic leukemia HL-60 cells. The experiment can be described thus: WST-8 cytotoxicity assay, HL-60 cells. To be noted: read-out: IC50 (μM) HL-60. In outline: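 HL-60 promyelocytic leukemia cells, grown in RPMI 1640 + 10% FBS at 37 °C, 5% CO2, plated at 5000 cells/well with various concentrations for 72 h (DMSO 0.1–0.2% v/v). CCK-8 (WST-8) reagent added for 2 h at 37 °C, absorbance read at 450 nm. Growth is taken as the sample/control absorbance ratio. IC50 is the mean ± SD of triplicate experiments. SN-38 positive control.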
For orientation: Tetrazolium dyes change colour on reduction, which living cells bring about.

The subject of experiment [2] is human lung adenocarcinoma A549 cells. The experiment can be described thus: WST-8 cytotoxicity assay, A549 cells. To be noted: for IC50: read-out: IC50 (μM) A549; for SI (selectivity index): IC50 against normal MRC-5 cells divided by IC50 against A549 cells. In outline:
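Human lung adenocarcinoma A549 cells, kept in DMEM + 10% FBS at 37 °C, 5% CO2, seeded at 2000 cells/well, preincubated 24 h, then exposed to various concentrations for 72 h (DMSO 0.1–0.2% v/v). WST-8 (CCK-8) reagent 2 h at 37 °C, A450. Growth is sample/control absorbance. IC50 is mean ± SD of triplicates. SN-38 positive control. SI = MRC-5 IC50 / A549 IC50.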

The test system of experiment [3] is human normal lung fibroblast MRC-5 cells. The experiment can be described thus: WST-8 cytotoxicity assay, normal MRC-5 cells. To be noted: read-out: IC50 (μM) MRC-5. The essentials: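 Normal lung fibroblast MRC-5 cells in α-MEM without ribonucleosides/deoxyribonucleosides + 10% FBS. Seeded at 2000 cells/well, preincubated 24 h, then treated with various concentrations for 72 h (DMSO 0.1–0.2% v/v). WST-8 (CCK-8) reagent 2 h at 37 °C, A450. Growth is the ratio of sample to control absorbance. IC50 is the mean ± SD of triplicates. SN-38 positive control.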

The mark [4] stands for this setting: Table 3, WST-8, 72 h, mean ± SD of triplicate experiments.
Setting [5] is: Table 4, WST-8, 72 h, mean ± SD of triplicate experiments.

Like-named read-outs stand apart in the source and are kept apart here.

What is called IC50 is the midpoint of a concentration-inhibition curve. As for `Cn1c2cccc(=O)c-2nc2ccccc21` [1a, pyocyanin], the 50% inhibitory concentration (IC50) turned out to be 5.82 ± 0.133 µM in experiment [1] (Homo sapiens, HL-60, 72 h); 5.52 ± 0.28 µM in experiment [2] (Homo sapiens, A549, 72 h); 21.8 ± 2.55 µM in experiment [3] (Homo sapiens, MRC5, 72 h). In addition, the “SI (selectivity index)” value in experiment [2] (Table 3) was found to be 3.95.

`Cn1c2ccc(Br)c(=O)c-2nc2ccccc21` [1b, 2-Bromo-5-methylphenazin-1(5H)-one]: the half-inhibitory concentration (IC50) came to 3.07 ± 0.08 µM in experiment [1] (Homo sapiens, HL-60, 72 h); 2.59 ± 0.056 µM in experiment [2] (Homo sapiens, A549, 72 h); 3.36 ± 0.204 µM in experiment [3] (Homo sapiens, MRC5, 72 h). Moreover, in experiment [2] (Table 3), the “SI (selectivity index)” value was found to be 1.30.

With `CC(C)=CCn1c2ccc(Cl)c(=O)c-2nc2ccccc21` [3c, 2-Chloro-5-(3-methylbut-2-en-1-yl)phenazin-1(5H)-one], the IC50 worked out at 2.2 ± 0.07 µM in experiment [1] (Homo sapiens, HL-60, 72 h); 0.66 ± 0.016 µM in experiment [2] (Homo sapiens, A549, 72 h); 0.66 ± 0.041 µM in experiment [3] (Homo sapiens, MRC5, 72 h). In addition, the “SI (selectivity index)” value in experiment [2] (Table 4) was found to be 1.00.

On to `CCc1c2c(nc3ccc(O)cc13)-c1cc3c(c(=O)n1C2)COC(=O)[C@]3(O)CC` [SN-38, reference compound], for which the IC50 in experiment [1] (setting [4]) is less than 0.05 µM; in experiment [1] (setting [5]), 0.056 ± 0.002 µM; in experiment [2] (setting [4]) it was 0.038 ± 0.003 µM; in experiment [2] (setting [5]), 0.052 ± 0.003 µM; in experiment [3] (setting [4]), less than 0.1 µM; in experiment [3] (setting [5]), 0.092 ± 0.001 µM.
